Active and inactive are the calls of the source. The rule behind the calls is not given here.
Columns and labels:
IGROV-1 [1] = assay: Cell cycle arrest in human IGROV1 cells assessed as accumulation at G1 phase at 5 uM after 24 hrs using propidium iodide staining by FACS analysis (reference value: 27 %); assay type: functional
Summary of the method: (§1)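 Cells were plated 24 h before treatment and exposed for 24 h at final 0.5, 5, 15 and 50 μM in 0.5% DMSO, against vehicle-treated controls. Cells were then trypsinised and fixed in cold ethanol for 3 h at 4 °C. They were stained in a mix of RNase (200 μg/mL) and PI (1 mg/mL) for 45 min at room temperature in the dark. Flow cytometry used 488 nm excitation and 10 000 gated cells. Phase percentages were assigned from DNA content.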

BXPC-3 [2] = assay: Growth inhibition of human BxPC3 cells after 48 hrs by SRB assay; assay type: functional; conditions: BXPC-3, 48 h
Summary of the method: (§2)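 Cells grown in RPMI 1640 with 5% heat-inactivated FCS, 2 mM L-glutamine and antibiotics, 37 °C, 5% CO2. Seeded at 3500–30000 cells/well and left 24 h before dosing. DMSO solutions added at 10-fold dilutions from 100 to 0.01 μM for 48 h. Cells TCA-fixed and SRB-stained, absorbance read at 540 nm; GI50 derived against the time-zero plate.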

Mus musculus [3] = assay: Analgesic activity in CD1 mouse neuropathic pain model assessed as reduction in paw licking time at 100 mg/kg, po administered 1 hr prior to formalin challenge in presence of paclitaxel; assay type: functional, organism-based; parameters: dose 100 mg/kg
Summary of the method: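 CD1 male mice (34−40 g), free access to food and water, were given paclitaxel 6 mg/kg ip once in saline on day 0. On day 14 the test compound was given orally 1 h before formalin was injected into the hind paw. Time spent licking and biting the injected paw and leg was recorded at 0−5 and 35−40 min after formalin.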

IGROV-1 [4] = assay: Cell cycle arrest in human IGROV1 cells assessed as accumulation at S phase at 5 uM after 24 hrs using propidium iodide staining by FACS analysis (reference value: 29 %); assay type: functional
BXPC-3 [5] = assay: Cell cycle arrest in human BxPC3 cells assessed as accumulation at >G2/M phase at 50 uM after 24 hrs using propidium iodide staining by FACS analysis (reference value: 6 %); assay type: functional; summary of the method: as §1
BXPC-3 [6] = assay: Induction of apoptosis in human BxPC3 cells assessed as healthy cells at 50 uM using annexin V/7-AAD by FACS analysis (reference value: 79 %); assay type: functional
BXPC-3 [7] = assay: Cell cycle arrest in human BxPC3 cells assessed as accumulation at sub G1 phase at 15 uM after 24 hrs using propidium iodide staining by FACS analysis (reference value: 9 %); assay type: functional; summary of the method: as §1
IGROV-1 [8] = assay: Induction of apoptosis in human IGROV1 cells assessed as total apoptotic death at 50 uM using annexin V/7-AAD by FACS analysis (reference value: 13 %); assay type: functional
Summary of the method: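 Cells plated 24 h before treatment, then exposed 24 h to 0.5, 5, 15 or 50 μM compound (final DMSO 0.5%); vehicle controls included. Cells scraped and stained with annexin V-FITC and 7-AAD for 15 min on ice in the dark. Flow cytometry with 488 nm excitation, 10,000 gated cells. Early apoptosis was annexin V+/7-AAD−, late was annexin V+/7-AAD+.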

PC-3 [9] = assay: Induction of apoptosis in human PC3 cells assessed as late apoptosis at 50 uM using annexin V/7-AAD by FACS analysis (reference value: 3 %); assay type: functional
PC-3 [10] = assay: Induction of apoptosis in human PC3 cells assessed as healthy cells at 0.5 uM using annexin V/7-AAD by FACS analysis (reference value: 91 %); assay type: functional
BXPC-3 [11] = assay: Induction of apoptosis in human BxPC3 cells assessed as cleaved caspase3 containing cells at 15 uM by antibody-based FACS analysis (reference value: 8.2 %); assay type: functional
IGROV-1 [12] = assay: Induction of apoptosis in human IGROV1 cells assessed as healthy cells at 15 uM using annexin V/7-AAD by FACS analysis (reference value: 86 %); assay type: functional
BXPC-3 [13] = assay: Induction of apoptosis in human BxPC3 cells assessed as healthy cells at 0.5 uM using annexin V/7-AAD by FACS analysis (reference value: 79 %); assay type: functional
BXPC-3 [14] = assay: Cell cycle arrest in human BxPC3 cells assessed as accumulation at G1 phase at 15 uM after 24 hrs using propidium iodide staining by FACS analysis (reference value: 41 %); assay type: functional; summary of the method: as §1
PC-3 [15] = assay: Induction of apoptosis in human PC3 cells assessed as healthy cells at 5 uM using annexin V/7-AAD by FACS analysis (reference value: 91 %); assay type: functional
PC-3 [16] = assay: Cell cycle arrest in human PC3 cells assessed as accumulation at sub G1 phase at 50 uM after 24 hrs using propidium iodide staining by FACS analysis (reference value: 4 %); assay type: functional
BXPC-3 [17] = assay: Induction of apoptosis in human BxPC3 cells assessed as cleaved caspase3 containing cells at 50 uM by antibody-based FACS analysis (reference value: 8.2 %); assay type: functional
IGROV-1 [18] = assay: Induction of apoptosis in human IGROV1 cells assessed as late apoptosis at 50 uM using annexin V/7-AAD by FACS analysis (reference value: 5 %); assay type: functional
BXPC-3 [19] = assay: Induction of apoptosis in human BxPC3 cells assessed as early apoptosis at 15 uM using annexin V/7-AAD by FACS analysis (reference value: 9 %); assay type: functional
IGROV-1 [20] = assay: Cell cycle arrest in human IGROV1 cells assessed as accumulation at G1 phase at 0.5 uM after 24 hrs using propidium iodide staining by FACS analysis (reference value: 27 %); assay type: functional; summary of the method: as §1
BXPC-3 [21] = assay: Cell cycle arrest in human BxPC3 cells assessed as accumulation at G2 phase at 0.5 uM after 24 hrs using propidium iodide staining by FACS analysis (reference value: 12 %); assay type: functional; summary of the method: as §1
PC-3 [22] = assay: Cell cycle arrest in human PC3 cells assessed as accumulation at sub G1 phase at 0.5 uM after 24 hrs using propidium iodide staining by FACS analysis (reference value: 4 %); assay type: functional
IGROV-1 [23] = assay: Cell cycle arrest in human IGROV1 cells assessed as accumulation at sub G1 phase at 0.5 uM after 24 hrs using propidium iodide staining by FACS analysis (reference value: 4 %); assay type: functional
Mus musculus [24] = assay: Toxicity in SCID mouse assessed as body weight loss at 40 to 55 mg/kg, ip for 2 to 3 weeks; assay type: organism-based; parameters: route intraperitoneal; conditions: in vivo
Summary of the method: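 CD-1 (male and female) and SCID mice dosed ip at 40−55 mg/kg in 5% Tween 80 for chronic 2−3 week regimens. Deaths and body weight loss compared with vehicle (Tween 80 or Cremophor) and reference-drug groups. Weight loss, neurological, behavioral and dietary changes recorded as toxicity signs.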

HUVEC = assay: (§3) Growth inhibition of human HUVEC cells after 48 hrs by SRB assay; assay type: cell-based; conditions: huvec, 48 h; summary of the method: as §2
[25] = as §3; assay type: cell-based; conditions: HUVEC cells; summary of the method: as §2
IGROV-1 [26] = assay: Induction of apoptosis in human IGROV1 cells assessed as healthy cells at 50 uM using annexin V/7-AAD by FACS analysis (reference value: 86 %); assay type: functional
BXPC-3 [27] = assay: Cell cycle arrest in human BxPC3 cells assessed as accumulation at sub G1 phase at 50 uM after 24 hrs using propidium iodide staining by FACS analysis (reference value: 9 %); assay type: functional; summary of the method: as §1
BXPC-3 [28] = assay: Induction of apoptosis in human BxPC3 cells assessed as late apoptosis at 15 uM using annexin V/7-AAD by FACS analysis (reference value: 9 %); assay type: functional

CN1CCN(CCCc2ccc(C(c3ccccc3)C34CC5CC(CC(C5)C3)C4)cc2)CC1 (configuration not stated)
Activity (IGROV-1 [1]): 29% | GI50 (BXPC-3 [2]): 3.41 µM | LC50 (BXPC-3 [2]): 0.0088 µM | TGI (BXPC-3 [2]): 6.1 µM | Activity (Mus musculus [3]): Active | Activity (IGROV-1 [4]): 27% | Activity (BXPC-3 [5]): 4% | Activity (BXPC-3 [6]): 12% | Activity (BXPC-3 [7]): 24% | Activity (IGROV-1 [8]): 64% | Activity (PC-3 [9]): 9% | Activity (PC-3 [10]): 95% | Activity (BXPC-3 [11]): 17.5% | Activity (IGROV-1 [12]): 35% | Activity (BXPC-3 [13]): 82% | Activity (BXPC-3 [14]): 32% | Activity (PC-3 [15]): 92% | Activity (PC-3 [16]): 12% | Activity (BXPC-3 [17]): 4.8% | Activity (IGROV-1 [18]): 25% | Activity (BXPC-3 [19]): 19% | Activity (IGROV-1 [20]): 25% | Activity (BXPC-3 [21]): 11% | Activity (PC-3 [22]): 4% | Activity (IGROV-1 [23]): 4% | Activity (Mus musculus [24]): Non-toxic | LC50 (HUVEC): 8.62 µM | TGI (HUVEC): 5.8 µM | GI50 at 48 h [25]: 2.98 µM | Activity (IGROV-1 [26]): 26% | Activity (BXPC-3 [27]): 23% | Activity (BXPC-3 [28]): 26%

Reference: ChEMBL document CHEMBL2202989, “New adamantane phenylalkylamines with σ-receptor binding affinity and anticancer activity, associated with putative antagonism of neuropathic pain” (J Med Chem, 2012)
